# ChEMBL document CHEMBL5236607, “Membrane-Active Cyclic Amphiphilic Peptides: Broad-Spectrum Antibacterial Activity Alone and in Combination with Antibiotics” (J Med Chem, 2022)
# Active and inactive are the calls of the source. The rule behind the calls is not given here. Peptide text beside a SMILES is read from it.
# What was measured:
# Escherichia coli [1] = assay: Synergistic antibacterial activity against Escherichia coli ATCC 25922 assessed as fractional inhibitory concentration index incubated for 24 hrs in presence of tobramycin by checkerboard assay; format: functional
# Summary of the method: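 Checkerboard assay in MH broth. Inoculum from an LB overnight culture set to 0.5 McFarland and diluted 1/150. […] Each agent was also titrated alone. Incubation 24 h at 37 °C. FIC = combination MIC/individual MIC; FICI = sum of the FICs. Triplicate.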
# Staphylococcus aureus [2] = assay: Synergistic antibacterial activity against methicillin resistant Staphylococcus aureus ATCC BAA-1556 fractional inhibitory concentration incubated for 24 hrs in presence of levofloxacin by checkerboard assay; format: functional
# Summary of the method: (§1)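 Checkerboard assay. Inoculum from an LB overnight culture at 0.5 McFarland, diluted 1/150 in MH media. […] Incubated 37 °C for 24 h. FICI = MIC combination/MIC alone summed over both agents. Triplicate.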
# [3] = Therapeutic index, ratio of cytotoxicity against human HEKa to MIC for methicillin resistant Staphylococcus aureus
# Staphylococcus aureus [4] = assay: Synergistic antibacterial activity against methicillin resistant Staphylococcus aureus ATCC BAA-1556 fractional inhibitory concentration index incubated for 24 hrs in presence of levofloxacin by checkerboard assay; format: functional; summary of the method: as §1
# Klebsiella pneumoniae = assay: Antibacterial activity against multidrug resistant Klebsiella pneumoniae 1188718 after 24 hrs by microbroth dilution method; format: functional
# Staphylococcus aureus [5] = assay: Bactericidal activity against methicillin resistant Staphylococcus aureus assessed as reduction in bacterial cells by time kill assay; format: functional, organism-based; conditions: TDE = time-dependent effect
# Summary of the method: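 Time-kill in Müller–Hinton media. […] Aliquots taken at 0–24 h, serially diluted and plated on MH agar. CFU counted after 24 h at 37 °C. Two independent experiments in triplicate.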
# [6] = Membrano-lytic effect in bacterial inner membrane mimic DOPC/DOPG (7:3) large unilamellar vesicles assessed as calcein leakage measured upto 100 mins by multimode microplate reader assay; format: cell membranes; conditions: dose 5-50 µg/ml
# Summary of the method: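 Calcein (70 mM) loaded into extruded 100 nm LUVs: DOPC:DOPG 7:3 (w/w) as the bacterial mimic, DOPC/cholesterol 10:1 (w/w) as the mammalian mimic. Free dye removed by gel filtration. Liposomes at 40 μM final lipid in PBS mixed 1:1 with peptide (5–50 μg/mL). Fluorescence (ex 490/em 520 nm) read every 10 min for 100 min; Triton X-100 defines 100% release. Triplicate.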
# Cell membrane [7] = assay: Membrano-lytic activity against Escherichia coli assessed as loss of membrane fluidity at 4 times MIC after 1 hr by SEM analysis; format: subcellular
# Summary of the method: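 E. coli ATCC BAA-2452 from overnight culture, suspended at 10^7 CFU/mL in 10 mM PBS pH 7.4. […] Fixed in 4% glutaraldehyde in cacodylate buffer pH 7.4 for 3 h at 4 °C, ethanol-dehydrated, HMDS-dried, Au/Pd-coated, then imaged by FE-SEM.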
# Cell membrane [8] = assay: Membrano-lytic activity against methicillin resistant Staphylococcus aureus assessed as change in morphology at 4 times MIC after 1 hr by SEM analysis; format: subcellular
# Escherichia coli [9] = assay: Synergistic antibacterial activity against Escherichia coli ATCC 25922 fractional inhibitory concentration index incubated for 24 hrs in presence of meropenem by checkerboard assay; format: functional; summary of the method: as §1
# Staphylococcus aureus [10] = assay: Synergistic antibacterial activity against methicillin resistant Staphylococcus aureus ATCC BAA-1556 fractional inhibitory concentration incubated for 24 hrs in presence of polymyxin B by checkerboard assay; format: functional; summary of the method: as §1
Structure (SMILES),fractional inhibitory concentration index (FICI) (Escherichia coli [1]),FIC (Staphylococcus aureus [2]),TI [3],fractional inhibitory concentration index (FICI) (Staphylococcus aureus [4]),MIC (Klebsiella pneumoniae),Activity (Staphylococcus aureus [5]),Activity [6],Activity (Cell membrane [7]),Activity (Cell membrane [8]),fractional inhibitory concentration index (FICI) (Escherichia coli [9]),FIC (Staphylococcus aureus [10])
N=C(N)NCCC[C@@H]1NC(=O)[C@H](CCCNC(=N)N)NC(=O)[C@H](CCCNC(=N)N)NC(=O)[C@H](Cc2c[nH]c3ccccc23)NC(=O)[C@H](Cc2c[nH]c3ccccc23)NC(=O)[C@H](Cc2c[nH]c3ccccc23)NC(=O)[C@H](Cc2c[nH]c3ccccc23)NC(=O)[C@H](CCCNC(=N)N)NC(=O)[C@H](CCCNC(=N)N)NC1=O,0.5,0.25,63,0.5,> 64 µg/mL,Tde,Dose-Dependent Effect,Active,Active,,
N=C(N)NCCC[C@@H]1NC(=O)[C@H](CCCNC(=N)N)NC(=O)[C@H](CCCNC(=N)N)NC(=O)[C@H](CCCNC(=N)N)NC(=O)[C@H](Cc2c[nH]c3ccccc23)NC(=O)[C@H](Cc2c[nH]c3ccccc23)NC(=O)[C@H](Cc2c[nH]c3ccccc23)NC(=O)[C@H](Cc2c[nH]c3ccccc23)NC(=O)[C@H](CCCNC(=N)N)NC(=O)[C@H](CCCNC(=N)N)NC1=O (cyclo(RRRRRRWWWW)),,,,,,,,,,0.375,0.063
